The structures appear in SMILES notation.

The target in assay [1] is T1, D(2) dopamine receptor (Homo sapiens, UniProt P14416). The experiment in a line: Displacement of [125I]IABN from human D2L receptor expressed in HEK cells measured after 60 mins by gamma counting method. The class given is cell-based.
Assay [2] concerns the target T2, D(3) dopamine receptor (Homo sapiens, UniProt P35462). The experiment in a line: Displacement of [125I]IABN from human D3 receptor expressed in HEK cells measured after 60 mins by gamma counting method. The class given is cell-based.
The species named for a further assay is Homo sapiens. The experiment in a line: Selectivity ratio of Ki for displacement of [125I]IABN from human D2L receptor expressed in HEK cells to Ki for displacement of [125I]IABN from human D3R expressed in HEK cells. Type of assay: cell-based. The method, boiled down: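 20 µM (+)-butaclamol defines nonspecific binding. Inhibitor over 5 log units, two points per decade, triplicates. Gamma counting. Single-site IC50 converted to Ki (Cheng–Prusoff), ≥3 experiments. Ratio is D2 Ki/D3 Ki.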
Background: Loss of bound radioactivity is the signal in a displacement assay; it reports binding, not function.

For assay [3], the target named is T2, D(3) dopamine receptor. The assay is described as follows: Binding affinity to human D3 receptor expressed in CHO-K1 cells assessed as inhibition of dopamine-induced beta-arrestin recruitment preincubated for 30 mins followed by dopamine addition and measured after 90 mins by pathhunter assay. For orientation: Activated receptors often draw arrestin, which recruitment assays turn into a signal.

Assay [4] deals with T1, D(2) dopamine receptor. The experiment in a line: Binding affinity to D2 receptor (unknown origin).

T2 sequence (P35462 whole entry): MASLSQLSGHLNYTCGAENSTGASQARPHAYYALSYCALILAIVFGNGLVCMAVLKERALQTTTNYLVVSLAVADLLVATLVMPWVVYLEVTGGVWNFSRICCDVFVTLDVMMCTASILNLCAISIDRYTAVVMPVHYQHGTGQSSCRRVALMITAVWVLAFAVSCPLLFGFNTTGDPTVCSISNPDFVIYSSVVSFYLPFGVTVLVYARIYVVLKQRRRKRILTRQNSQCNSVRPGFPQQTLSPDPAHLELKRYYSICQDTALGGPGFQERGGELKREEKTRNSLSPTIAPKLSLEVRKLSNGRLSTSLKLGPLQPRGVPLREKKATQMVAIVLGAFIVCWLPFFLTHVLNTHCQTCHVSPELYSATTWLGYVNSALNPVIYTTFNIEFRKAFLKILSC
T1 sequence (P14416 whole entry): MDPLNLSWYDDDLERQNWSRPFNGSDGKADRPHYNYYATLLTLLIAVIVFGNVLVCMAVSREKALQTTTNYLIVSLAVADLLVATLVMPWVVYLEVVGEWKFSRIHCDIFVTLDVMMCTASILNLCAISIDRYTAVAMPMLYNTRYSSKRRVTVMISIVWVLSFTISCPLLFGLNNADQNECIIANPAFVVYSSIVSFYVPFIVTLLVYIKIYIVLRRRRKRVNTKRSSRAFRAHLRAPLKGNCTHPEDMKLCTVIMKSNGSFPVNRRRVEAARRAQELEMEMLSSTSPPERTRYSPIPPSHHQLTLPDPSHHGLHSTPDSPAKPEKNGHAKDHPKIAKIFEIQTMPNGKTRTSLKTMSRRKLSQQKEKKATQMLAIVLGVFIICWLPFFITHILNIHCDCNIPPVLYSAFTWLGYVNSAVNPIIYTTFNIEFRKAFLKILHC

For the compound `C=CCN1C[C@H](OCCO)C[C@H]1CNC(=O)c1cc(CCCF)cc(OC)c1OC`, the Ki amounted to 8.4 nM at D(2) dopamine receptor [1] and 2.4 nM at D(3) dopamine receptor [2]. In the assay filed under Homo sapiens, the Ratio Ki is 3.5.
Taken in the same sequence, the figures for `C=CCN1C[C@H](OC(=O)Nc2cccnc2)C[C@H]1CNC(=O)c1cc(CCCF)cc(OC)c1OC` were 8.3 nM, 3.7 nM and 2.2.
The like results for `C=CCN1C[C@H](OCCCCN)C[C@H]1CNC(=O)c1cc(CCCF)cc(OC)c1OC` were, in that order, 2.2 nM, 1.5 nM and 1.4.
Regarding `C=CCN1C[C@H](OC(=O)NCCc2ccccc2)C[C@H]1CNC(=O)c1cc(CCCF)cc(OC)c1OC`, the Ki at D(2) dopamine receptor [1] turned out to be 30 nM; at D(3) dopamine receptor [2] it was 12.8 nM. Also, in the assay listed under Homo sapiens, the Ratio Ki amounted to 2.3.
`C=CCN1C[C@H](OCc2ccccc2)C[C@H]1CNC(=O)c1cc(CCCF)cc(OC)c1OC`: the Ki at D(3) dopamine receptor [2] came out at 9.5 nM.
Consider `C=CCN1C[C@H](OCc2cccnc2)C[C@H]1CNC(=O)c1cc(CCCF)cc(OC)c1OC`, for which the Ki on D(2) dopamine receptor [1] is 2.5 nM; at D(3) dopamine receptor [2], 1.7 nM. Besides, the Ratio Ki in the assay listed under Homo sapiens was 1.5.
Regarding `C=CCN1C[C@H](OC(=O)Nc2ccccn2)C[C@H]1CNC(=O)c1cc(CCCF)cc(OC)c1OC`, the Ki at D(2) dopamine receptor [1] is 10.1 nM; on D(3) dopamine receptor [2], 4.1 nM. Besides, the Ratio Ki in the assay listed under Homo sapiens is 2.4.
Regarding `C=CCO[C@@H]1C[C@@H](CNC(=O)c2cc(CCCF)cc(OC)c2OC)N(CC=C)C1`, the Ki on D(2) dopamine receptor [1] was 7.4 nM; on D(3) dopamine receptor [2], 2.6 nM. Besides, the Ratio Ki in the assay listed under Homo sapiens was 2.8.
As for `C=CCN1C[C@H](OC(=O)Nc2ccc(-c3ccsc3)cc2)C[C@H]1CNC(=O)c1cc(CCCF)cc(OC)c1OC`, on D(3) dopamine receptor [3], the IC50 is 169 nM. Besides, the values for the Ki at D(2) dopamine receptor [1] and on D(3) dopamine receptor [2] were 28.8 nM and 7.7 nM, respectively. Besides, in the assay filed under Homo sapiens, the Ratio Ki was found to be 3.7.
`CCN1C[C@H](OC(=O)Nc2ccc(-c3ccsc3)cc2)C[C@H]1CNC(=O)c1cc(CCCF)cc(OC)c1OC`: the IC50 on D(3) dopamine receptor [3] turned out to be 62.7 nM. The Ki at D(2) dopamine receptor [1] was 16.2 nM; on D(3) dopamine receptor [2], 4.3 nM. For the same compound, the Ratio Ki in the assay listed under Homo sapiens was 3.8.
The like results for `C=CCN1C[C@H](OCCN)C[C@H]1CNC(=O)c1cc(CCCF)cc(OC)c1OC` were, in that order, 11 nM, 107 nM, 9.5 nM and 11.3.
As to `C=CCN1C[C@H](OCc2ccncc2)C[C@H]1CNC(=O)c1cc(CCCF)cc(OC)c1OC`, the Ki on D(2) dopamine receptor [1] worked out at 7 nM; on D(3) dopamine receptor [2] it was 4 nM. Further, the Ratio Ki in the assay filed under Homo sapiens is 1.7.
For `C=CCN1C[C@H](OC(=O)Nc2ccccc2)C[C@H]1CNC(=O)c1cc(CCCF)cc(OC)c1OC`, the Ki is 29.2 nM at D(2) dopamine receptor [1] and 14.6 nM at D(3) dopamine receptor [2]. Further, the Ratio Ki in the assay listed under Homo sapiens is 2.
For the compound `C=CCN1C[C@@H](OC(=O)Nc2ccc(-c3ccsc3)cc2)C[C@@H]1CNC(=O)c1cc(CCCF)cc(OC)c1OC`, at D(2) dopamine receptor [1], the Ki turned out to be 189 nM. Besides, the Ratio Ki in the assay filed under Homo sapiens was 6.7.
Turning to `C=CCN1CCC[C@H]1CNC(=O)c1cc(CCCF)cc(OC)c1OC` [FALLYPRIDE], the Ki at D(2) dopamine receptor [4] was 0.02 nM.
As to `CCN1C[C@H](OCCCN)C[C@H]1CNC(=O)c1cc(CCCF)cc(OC)c1OC`, on D(3) dopamine receptor [3], the concentration for half-maximal inhibition (IC50) is 3.3 nM. For the same compound, the Ki was determined as 2.9 nM on D(2) dopamine receptor [1] and 1.4 nM at D(3) dopamine receptor [2]. For the same compound, the Ratio Ki in the assay listed under Homo sapiens was 2.1.
As to `C=CCN1C[C@H](OCCCN)C[C@H]1CNC(=O)c1cc(CCCF)cc(OC)c1OC`, the IC50 at D(3) dopamine receptor [3] turned out to be 1.3 nM. The Ki at D(2) dopamine receptor [1] was found to be 18.6 nM; at D(3) dopamine receptor [2], 8.4 nM. For the same compound, the Ratio Ki in the assay listed under Homo sapiens was found to be 2.2.
Turning to `C=CCN1C[C@H](OCc2ccc(C(F)(F)F)cc2)C[C@H]1CNC(=O)c1cc(CCCF)cc(OC)c1OC`, the Ki was found to be 32.1 nM on D(2) dopamine receptor [1] and 23.7 nM at D(3) dopamine receptor [2]. For the same compound, in the assay listed under Homo sapiens, the Ratio Ki was found to be 1.4.
Turning to `C=CCN1C[C@H](OCCCO)C[C@H]1CNC(=O)c1cc(CCCF)cc(OC)c1OC`, the inhibitory constant (Ki) on D(2) dopamine receptor [1] is 14.2 nM; at D(3) dopamine receptor [2] it was 7.3 nM. Moreover, the Ratio Ki in the assay listed under Homo sapiens is 1.9.
As for `C=CCN1C[C@H](OC(=O)Nc2ccsc2)C[C@H]1CNC(=O)c1cc(CCCF)cc(OC)c1OC`, the Ki worked out at 7.7 nM at D(2) dopamine receptor [1] and 6.1 nM at D(3) dopamine receptor [2]. For the same compound, the Ratio Ki in the assay listed under Homo sapiens is 1.3.
The like results for `C=CCN1C[C@H](OC(=O)Nc2ccccc2C)C[C@H]1CNC(=O)c1cc(CCCF)cc(OC)c1OC` were, in that order, 12.6 nM, 8.4 nM and 1.5.
The like results for `C=CCN1C[C@H](OCc2ccc(F)cc2)C[C@H]1CNC(=O)c1cc(CCCF)cc(OC)c1OC` were, in that order, 9.5 nM, 4.7 nM and 2.
Consider `C=CCN1C[C@H](OC(=O)Nc2ccc(-c3ccsc3)cc2)C[C@@H]1CNC(=O)c1cc(CCCF)cc(OC)c1OC`, for which the Ki on D(2) dopamine receptor [1] is above 41000 nM; on D(3) dopamine receptor [2], 6790 nM. Besides, the Ratio Ki in the assay filed under Homo sapiens was above 6.
The like results for `C=CCN1C[C@H](OC(=O)Nc2cccc(N(C)C)c2)C[C@H]1CNC(=O)c1cc(CCCF)cc(OC)c1OC` were, in that order, 14 nM, 10.6 nM and 1.3.
Taken in the same sequence, the figures for `C=CCN1C[C@H](OC(=O)NCc2ccccc2)C[C@H]1CNC(=O)c1cc(CCCF)cc(OC)c1OC` were 10.1 nM, 6.2 nM and 1.6.
As to `C=CCN1C[C@H](OCCCNC(=O)c2ccc(-c3ccsc3)cc2)C[C@H]1CNC(=O)c1cc(CCCF)cc(OC)c1OC`, the IC50 at D(3) dopamine receptor [3] was 8.1 nM. The values for the inhibition constant (Ki) on D(2) dopamine receptor [1] and on D(3) dopamine receptor [2] were 13.4 nM and 4.2 nM, respectively. The Ratio Ki in the assay listed under Homo sapiens amounted to 3.2.
Consider `C=CCN1C[C@H](OC(=O)Nc2ccoc2)C[C@H]1CNC(=O)c1cc(CCCF)cc(OC)c1OC`, for which the Ki at D(2) dopamine receptor [1] turned out to be 8.3 nM; on D(3) dopamine receptor [2], 15 nM. In addition, the Ratio Ki in the assay filed under Homo sapiens stood at 0.6.
Taken in the same sequence, the figures for `C=CCN1CC[C@H](OCCCN)[C@H]1CNC(=O)c1cc(CCCF)cc(OC)c1OC` were 21.4 nM, 6.2 nM and 3.5.
In the case of `C=CCN1C[C@H](OC(=O)Nc2ccc(-c3ccccn3)cc2)C[C@H]1CNC(=O)c1cc(CCCF)cc(OC)c1OC`, at D(3) dopamine receptor [3], the IC50 was determined as 79.2 nM. Further, the Ki is 22.4 nM at D(2) dopamine receptor [1] and 15.8 nM on D(3) dopamine receptor [2]. Besides, the Ratio Ki in the assay filed under Homo sapiens is 1.4.
`C=CCN1C[C@@H](OC(=O)Nc2ccc(-c3ccsc3)cc2)C[C@H]1CNC(=O)c1cc(CCCF)cc(OC)c1OC`: the affinity on D(2) dopamine receptor [1] corresponds to a Ki of 9690 nM. Moreover, the Ratio Ki in the assay listed under Homo sapiens was determined as 16.5.
With `C=CCN1C[C@H](OCCCN)C[C@@H]1CNC(=O)c1cc(CCCF)cc(OC)c1OC`, the Ki on D(2) dopamine receptor [1] was 2350 nM; on D(3) dopamine receptor [2] it was 1950 nM. Besides, the Ratio Ki in the assay filed under Homo sapiens was determined as 1.2.
Taken in the same sequence, the figures for `C=CCN1CC[C@H](OCc2ccccc2)[C@H]1CNC(=O)c1cc(CCCF)cc(OC)c1OC` were 7.3 nM, 2.9 nM and 2.5.
Turning to `C=CCN1C[C@H](OC(=O)Nc2cc(C)ccc2OC)C[C@H]1CNC(=O)c1cc(CCCF)cc(OC)c1OC`, the inhibitory constant (Ki) on D(2) dopamine receptor [1] is 18.7 nM; on D(3) dopamine receptor [2], 12.5 nM. Also, the Ratio Ki in the assay filed under Homo sapiens stood at 1.5.

A word on the Ki: it is a measure of affinity in units of concentration, obtained from inhibition or displacement. A higher Ki goes with weaker binding. As usually defined, the IC50 is the concentration at which inhibition is half-maximal.

These data come from ChEMBL document CHEMBL5634103 (Eur J Med Chem, 2023).
